Converted amounts (≈) assume the structure as drawn. The source made the active and inactive calls. The calls are words filed in the database; no cut-off is given here.
Key:
[1] = target: T1, Cannabinoid receptor 1 (Homo sapiens, UniProt P21554); assay: Allosteric modulator activity at human CB1 receptor expressed in CHO-RD-HGA16 cells co-expressing Galpha16 assessed as suppression of 100 nM CP55,940-induced calcium mobilization pre-incubated for 15 mins by Calcium 5 dye based FLIPR assay; assay type: functional, cell-based
[2] = Efflux ratio from basolateral to apical side over apical to basolateral side in MDCK-MDR1 cells incubated up to 90 mins by LC-MS/MS analysis; assay type: ADME, cell-based, Canis lupus familiaris; settings: dog
[3] = system: Rattus norvegicus; assay: Suppression of drug-induced cocaine-seeking behavior in Sprague-Dawley rat assessed as effect on active responses at 10 mg/kg, ip pretreated 10 mins prior to priming injection of cocaine administered immediately before the start of the reinstatement session; assay type: functional, organism-based
[4] = Half life in rat liver microsomes in presence of NADPH by LC-MS/MS analysis; assay type: ADME, Microsome; settings: microsomes
Outline: (§1)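 Rat liver microsomes (0.5 mg/mL protein) in 100 mM potassium phosphate pH 7.4 at 37 °C with 1 mM NADPH. Samples were taken at 0, 5, 15, 30 and 45 min, quenched with cold acetonitrile containing internal standards, and analysed by LC/MS/MS. Half-life and clearance were calculated; two independent experiments in duplicate.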

[5] = Kinetic solubility in phosphate buffer at 400 uM incubated for 2 hrs by LC-MS/MS analysis; assay type: physicochemical; settings: read-out: Kinetic_solubility
Outline: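 A 20 mM DMSO stock was diluted into phosphate buffer to a targeted 400 µM and vortexed 2 h at room temperature. Three independent experiments in duplicate.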

[6] = Apparent permeability from basolateral to apical side in MDCK-MDR1 cells incubated up to 90 mins by LC-MS/MS analysis; assay type: ADME, cell-based, Canis lupus familiaris; settings: dog
Outline: (§2)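 MDCK-MDR1 cells were grown 3 days on Transwell supports and preincubated 30 min at 37 °C in HBSS with 10 mM HEPES and 0.25% BSA, pH 7.4, with TEER checked. Test article (10 µM) was added to the apical (A-to-B) or basolateral (B-to-A) donor side at 37 °C with light agitation. Receiver samples were taken at 30, 60 and 90 min for LC-MS/MS. Papp = (dQ/dt)/(A·Ci·60).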

[7] = target: T2, Cannabinoid receptor 2 (Homo sapiens, UniProt P34972); assay: (§3) Antagonist activity at human CB2 receptor expressed in CHO cells co-expressing Galpha16 assessed as inhibition of EC80 CP55,940-induced calcium mobilization preincubated for 15 mins followed by […] addition measured at 1 sec interval for 90 secs by calcium-5 dye based FLIPR assay; assay type: functional, cell-based
Outline: (§4)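 CB2 antagonist mode in stable human CB2-CHO-RD-HGA16 cells. Cells were dye-loaded, then pretreated with compound for 15 min at 37 °C. CP55,940 was added at its EC80 at the 10 s point, and calcium fluorescence was recorded every 1 s over 90 s.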

[8] = target: T2, Cannabinoid receptor 2; assay: as §3, with “mobilization at 10 uM” for “mobilization”, “assay relative to CP55,940” for “assay”; assay type: functional, cell-based; outline: as §4
[9] = system: Rattus norvegicus; assay: Suppression of drug-induced cocaine-seeking behavior in Sprague-Dawley rat assessed as effect on inactive responses at 10 mg/kg, ip pretreated 10 mins prior to priming injection of cocaine administered immediately before the start of the reinstatement session; assay type: functional, organism-based
[10] = target: T1, Cannabinoid receptor 1; assay: Inverse agonist activity at human CB1 receptor expressed in HEK293 cell membranes assessed as suppression of [35S]GTPgammaS binding up to 10 uM incubated for 60 mins by scintillation counting method; settings: hek293, 1 h
Outline: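 Inverse agonism on human CB1-HEK293 membranes: compounds were incubated 60 min with 0.1 nM [35S]GTPγS and 30 µM GDP, with no CP55,940 present. Buffer was Tris/MgCl2/EGTA pH 7.4 with 0.5% BSA, at 30 °C. Binding was read by filtration and scintillation counting and normalized to basal (vehicle = 0%).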

[11] = Clearance in rat liver microsomes in presence of NADPH incubated up to 45 mins by LC-MS/MS analysis; assay type: ADME, Microsome; settings: microsomes, […]; outline: as §1
[12] = Apparent permeability from apical to basolateral side in MDCK-MDR1 cells incubated up to 90 mins by LC-MS/MS analysis; assay type: ADME, cell-based, Canis lupus familiaris; settings: dog; outline: as §2
[13] = target: T2, Cannabinoid receptor 2; assay: Agonist activity at human CB2 receptor expressed in CHO cells co-expressing Galpha16 assessed as increase in calcium mobilization at 10 uM measured at 1 sec interval for 90 secs by calcium-5 dye based FLIPR assay relative to CP55,940; assay type: functional, cell-based

T2 sequence (P34972 whole entry): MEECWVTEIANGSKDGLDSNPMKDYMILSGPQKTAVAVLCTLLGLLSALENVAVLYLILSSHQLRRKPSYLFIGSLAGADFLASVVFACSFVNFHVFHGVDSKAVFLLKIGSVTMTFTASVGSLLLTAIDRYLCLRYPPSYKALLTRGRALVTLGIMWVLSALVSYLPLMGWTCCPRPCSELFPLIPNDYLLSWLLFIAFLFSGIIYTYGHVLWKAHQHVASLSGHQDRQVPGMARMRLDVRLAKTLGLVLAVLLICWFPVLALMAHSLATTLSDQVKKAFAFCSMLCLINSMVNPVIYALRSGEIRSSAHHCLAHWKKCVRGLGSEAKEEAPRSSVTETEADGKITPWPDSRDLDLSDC
T1 sequence (P21554 whole entry): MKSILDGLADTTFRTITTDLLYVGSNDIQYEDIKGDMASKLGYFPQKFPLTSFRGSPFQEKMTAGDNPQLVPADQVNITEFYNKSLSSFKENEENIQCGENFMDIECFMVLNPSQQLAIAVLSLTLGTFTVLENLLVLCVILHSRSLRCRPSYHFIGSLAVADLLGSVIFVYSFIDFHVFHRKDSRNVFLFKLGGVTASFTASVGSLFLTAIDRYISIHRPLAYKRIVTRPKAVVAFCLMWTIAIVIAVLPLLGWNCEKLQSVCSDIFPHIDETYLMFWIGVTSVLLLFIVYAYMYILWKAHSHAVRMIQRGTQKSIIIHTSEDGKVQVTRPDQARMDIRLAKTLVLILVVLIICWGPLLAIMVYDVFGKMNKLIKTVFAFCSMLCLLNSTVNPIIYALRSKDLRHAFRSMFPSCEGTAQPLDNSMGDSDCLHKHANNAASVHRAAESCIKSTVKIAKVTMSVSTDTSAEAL

SMILES: O=C(Nc1ccc(Cl)cc1)Nc1ccc(-c2ccccc2)s1
- IC50 [1]: 6.8 nM
- Ratio [2]: 0.7
- Activity [3]: inactive
- t1/2 [4]: 1.08 h
- solubility kinetic at 2 h, 400 µM [5]: 1.5 µM (≈ 0.493 µg/mL)
- Papp [6]: 1.1 ×10⁻⁶ cm/s
- IC50 [7]: > 10000 nM
- inhibition [8]: < 50%
- Activity [9]: inactive
- inhibition (INH) [10]: Not Active
- CLH [11]: 22.2 µL/min/mg
- Papp [12]: 1.6 ×10⁻⁶ cm/s
- Emax [13]: < 10%

Source: ChEMBL document CHEMBL4414612, “Synthesis and Pharmacological Evaluation of 1-Phenyl-3-Thiophenylurea Derivatives as Cannabinoid Type-1 Receptor Allosteric Modulators” (J Med Chem, 2019)
